According to PMC6791425 (Oncoimmunology, 2019):

Experiments:
[1] = molecular target: PSMA expressed on LNCaP cells (Homo sapiens, UniProt Q04609); experiment: competitive cell-binding assay with PSMA-positive LNCaP cells
[2] = biodistribution analysis in LNCaP tumor-bearing mice; type: in vivo, NMRI nu/nu mice; details: high molar activity, approximately 10 MBq
How it was run: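 Mice bearing LNCaP tumours (100–500 mm3) were injected with approximately 10 MBq of the 68Ga-labelled test compound, giving groups at high molar activity (low peptide amount) and low molar activity (high peptide amount). Organ distribution was determined in three mice per condition. Labelling was done at pH 4.2, 98°C, for 10 min in HEPES.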

Chain of PSMA expressed on LNCaP cells (Q04609 whole entry): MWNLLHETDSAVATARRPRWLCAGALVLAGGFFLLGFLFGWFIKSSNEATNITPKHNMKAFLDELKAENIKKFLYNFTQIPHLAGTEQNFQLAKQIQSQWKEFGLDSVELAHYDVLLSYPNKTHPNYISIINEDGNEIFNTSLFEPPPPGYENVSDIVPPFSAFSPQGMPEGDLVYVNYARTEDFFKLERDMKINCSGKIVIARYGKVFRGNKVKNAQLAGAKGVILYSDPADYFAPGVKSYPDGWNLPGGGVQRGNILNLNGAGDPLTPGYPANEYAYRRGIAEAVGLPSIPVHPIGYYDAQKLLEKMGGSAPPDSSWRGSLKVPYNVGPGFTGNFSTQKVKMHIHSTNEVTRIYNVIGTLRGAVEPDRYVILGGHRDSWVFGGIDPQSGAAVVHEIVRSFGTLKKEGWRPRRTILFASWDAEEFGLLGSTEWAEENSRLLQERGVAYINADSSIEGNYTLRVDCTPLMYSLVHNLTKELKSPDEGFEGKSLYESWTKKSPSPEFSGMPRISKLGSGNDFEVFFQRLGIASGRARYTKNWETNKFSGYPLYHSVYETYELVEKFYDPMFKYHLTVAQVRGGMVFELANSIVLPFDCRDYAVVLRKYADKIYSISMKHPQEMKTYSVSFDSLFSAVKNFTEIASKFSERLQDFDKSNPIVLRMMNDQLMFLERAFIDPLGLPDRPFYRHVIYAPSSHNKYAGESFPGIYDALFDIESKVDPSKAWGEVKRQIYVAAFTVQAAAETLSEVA

SMILES	IC50 [1] [nM]	Tumor ([2]; LNCaP tumor)	Adrenals [2]	BAT [2]	Blood [2]	Brain [2]	Femur [2]	Heart [2]	Kidneys [2]	Liver [2]	Lung [2]	Muscle [2]	Pancreas [2]	Ratio tumor/muscle [2]	Skin [2]	Spleen [2]	Subm. gl. [2]	Testes [2]	WAT [2]
O=C(O)CCc1ccc(O)c(CN(CCN(CC(=O)O)Cc2cc(CCC(=O)NCCCCCC(=O)NCCCC[C@H](NC(=O)N[C@@H](CCC(=O)O)C(=O)O)C(=O)O)ccc2O)CC(=O)O)c1 [PSMA-11]	14.8 ± 1.2																		
O=C([O-])CN(CCN(CC(=O)[O-])Cc1cc(CCC(=O)NCCCCCC(=O)NCCCC[C@H](NC(=O)N[C@@H](CCC(=O)O)C(=O)O)C(=O)O)ccc1[O-])Cc1cc(CCC(=O)O)ccc1[O-].[68Ga+3].[OH3+] [[^68Ga]Ga-PSMA-11]		2.99 SUV (g/g)	3.11 SUV (g/g)	0.10 SUV (g/g)	0.06 SUV (g/g)	0.01 SUV (g/g)	0.04 SUV (g/g)	0.09 SUV (g/g)	50.79 SUV (g/g)	0.11 SUV (g/g)	0.45 SUV (g/g)	0.04 SUV (g/g)	0.29 SUV (g/g)	70.87	0.09 SUV (g/g)	1.53 SUV (g/g)	0.29 SUV (g/g)	0.22 SUV (g/g)	0.33 SUV (g/g)
